ChEMBL document CHEMBL1127345, “Synthesis, binding properties, and 18F labeling of fluorocarazolol, a high-affinity beta-adrenergic receptor antagonist” (J Med Chem, 1994)

Legend:
[1] = tested on: Mus musculus; assay: The in vivo tissue distribution of mouse brain without Propranolol preadministration in 40 min, value was fractional dose per fractional body weight of the organ
[2] = tested on: Mus musculus; assay: The in vivo tissue distribution of mouse brain without Propranolol preadministration in 60 min, value was fractional dose per fractional body weight of the organ; settings: 1 h
[3] = tested on: Mus musculus; assay: The in vivo tissue distribution of mouse lung without Propranolol preadministration in 180 min, value was fractional dose per fractional body weight of the organ; settings: 3 h
[4] = tested on: Mus musculus; assay: The in vivo tissue distribution of mouse kidney with Propranolol administration after 20 min, value was fractional dose per fractional body weight of the organ; type: ADME, organism-based
Method in brief: (§1)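 Male CF-1 mice (25–30 g), given 2 mg sodium pentobarbital ip 30 min before tracer. Blocked groups received propranolol iv by tail vein, 0.1 mL of 1 mg/mL. About 30 min later, 0.1 mL of [18F]tracer (1–2 mCi/mL) was injected by tail vein. Mice were killed by cervical dislocation at set times, and organs were weighed and counted. Uptake is %ID/g × body weight/100, average ± SD; n=5 for heart, brain, blood, lung, kidney, liver and bone.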

[5] = tested on: Mus musculus; assay: The in vivo tissue distribution of mouse bone with Propranolol administration after 120 min, value was fractional dose per fractional body weight of the organ; type: ADME, organism-based, Bone element; settings: 2 h
Method in brief: as §1

[6] = tested on: Mus musculus; assay: The in vivo tissue distribution of mouse liver with Propranolol preadministration in 120 min, value was fractional dose per fractional body weight of the organ; type: ADME, organism-based; settings: 2 h
Method in brief: (§2)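 Male CF-1 mice (25–30 g), anesthetised with 2 mg sodium pentobarbital ip 30 min before tracer. Where blocked, propranolol iv via tail vein (0.1 mL of […]; […]) about 30 min before tracer. Tracer given by tail vein, 0.1 mL at 1–2 mCi/mL. Mice killed by cervical dislocation at set times, organs weighed and counted. %ID/g × body weight/100 gives unitless uptake. Heart, brain, blood, lung, kidney, liver and bone n=5; average ± SD.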

[7] = tested on: Mus musculus; assay: The in vivo tissue distribution of mouse bone without Propranolol preadministration in 180 min, value was fractional dose per fractional body weight of the organ; settings: 3 h
[8] = tested on: Mus musculus; assay: The in vivo tissue distribution of mouse heart with Propranolol preadministration in 120 min, value was fractional dose per fractional body weight of the organ; type: ADME, organism-based; settings: 2 h
Method in brief: (§3)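 Male CF-1 mice (25–30 g) anaesthetised with 2 mg sodium pentobarbital ip; blocked group given 0.1 mL of […] propranolol iv via tail vein (200 μg, 6.6 mg/kg), tracer 30 min later. 0.1 mL of 1–2 mCi/mL [18F]-labelled enantiomer iv via tail vein; killed by cervical dislocation, organs weighed and counted against weighed standards. %ID/g × body weight/100 gives unitless uptake; five mice per point (heart, blood, lung, kidney, liver, bone); mean ± SD.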

[9] = tested on: Mus musculus; assay: The in vivo tissue distribution of mouse lung with Propranolol administration after 90 min, value was fractional dose per fractional body weight of the organ; type: ADME, organism-based; settings: 1.5 h
Method in brief: as §3

[10] = tested on: Mus musculus; assay: The in vivo tissue distribution of mouse brain without Propranolol preadministration in 120 min, value was fractional dose per fractional body weight of the organ; settings: 2 h
[11] = tested on: Mus musculus; assay: The in vivo tissue distribution of mouse liver without Propranolol preadministration in 180 min, value was fractional dose per fractional body weight of the organ; settings: 3 h
[12] = tested on: Mus musculus; assay: The in vivo tissue distribution of mouse blood with Propranolol administration after 60 min, value was fractional dose per fractional body weight of the organ; type: ADME, organism-based; settings: 1 h
Method in brief: as §2

[13] = tested on: Mus musculus; assay: The in vivo tissue distribution of mouse bone with Propranolol administration after 90 min, value was fractional dose per fractional body weight of the organ; type: ADME, organism-based, Bone element; settings: 1.5 h
Method in brief: as §2

[14] = tested on: Mus musculus; assay: The in vivo tissue distribution of mouse bone with Propranolol administration after 20 min, value was fractional dose per fractional body weight of the organ; type: ADME, organism-based, Bone element
Method in brief: as §3

[15] = tested on: Mus musculus; assay: The in vivo tissue distribution of mouse brain with Propranolol administration after 90 min, value was fractional dose per fractional body weight of the organ; type: ADME, organism-based; settings: 1.5 h
Method in brief: as §2

[16] = tested on: Mus musculus; assay: The in vivo tissue distribution of mouse brain with Propranolol administration after 180 min, value was fractional dose per fractional body weight of the organ; type: ADME, organism-based; settings: 3 h
Method in brief: as §1

[17] = tested on: Mus musculus; assay: The in vivo tissue distribution of mouse kidney with Propranolol administration after 90 min, value was fractional dose per fractional body weight of the organ; type: ADME, organism-based; settings: 1.5 h
Method in brief: as §2

[18] = tested on: Mus musculus; assay: The in vivo tissue distribution of mouse blood with Propranolol preadministration in 120 min, value was fractional dose per fractional body weight of the organ; type: ADME, organism-based; settings: 2 h
Method in brief: as §3

[19] = tested on: Mus musculus; assay: The in vivo tissue distribution of mouse kidney without Propranolol preadministration in 40 min, value was fractional dose per fractional body weight of the organ
[20] = tested on: Mus musculus; assay: The in vivo tissue distribution of mouse bone with Propranolol administration after 40 min, value was fractional dose per fractional body weight of the organ; type: ADME, organism-based, Bone element
Method in brief: as §2

[21] = tested on: Mus musculus; assay: The in vivo tissue distribution of mouse kidney without Propranolol preadministration in 120 min, value was fractional dose per fractional body weight of the organ; settings: 2 h
[22] = tested on: Mus musculus; assay: The in vivo tissue distribution of mouse heart with Propranolol administration after 90 min, value was fractional dose per fractional body weight of the organ; type: ADME, organism-based; settings: 1.5 h
Method in brief: as §2

[23] = tested on: Mus musculus; assay: The in vivo tissue distribution of mouse kidney with Propranolol administration after 60 min, value was fractional dose per fractional body weight of the organ; type: ADME, organism-based; settings: 1 h
Method in brief: as §3

[24] = tested on: Mus musculus; assay: The in vivo tissue distribution of mouse kidney with Propranolol administration after 180 min, value was fractional dose per fractional body weight of the organ; type: ADME, organism-based; settings: 3 h
Method in brief: as §2

[25] = tested on: Mus musculus; assay: The in vivo tissue distribution of mouse liver without Propranolol preadministration in 10 min, value was fractional dose per fractional body weight of the organ
[26] = tested on: Mus musculus; assay: The in vivo tissue distribution of mouse liver with Propranolol administration after 180 min, value was fractional dose per fractional body weight of the organ; type: ADME, organism-based; settings: 3 h
Method in brief: as §3

[27] = tested on: Mus musculus; assay: The in vivo tissue distribution of mouse lung without Propranolol preadministration in 40 min, value was fractional dose per fractional body weight of the organ
[28] = tested on: Mus musculus; assay: The in vivo tissue distribution of mouse kidney without Propranolol preadministration in 10 min, value was fractional dose per fractional body weight of the organ
[29] = tested on: Mus musculus; assay: The in vivo tissue distribution of mouse kidney without Propranolol preadministration in 60 min, value was fractional dose per fractional body weight of the organ; settings: 1 h
[30] = tested on: Mus musculus; assay: The in vivo tissue distribution of mouse heart with Propranolol administration after 60 min, value was fractional dose per fractional body weight of the organ; type: ADME, organism-based; settings: 1 h
Method in brief: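 Male CF-1 mice, 25–30 g, anesthetized with 2 mg sodium pentobarbital ip. Propranolol pretreatment was 0.1 mL of 1 mg/mL iv by tail vein. About 30 min later, 0.1 mL of 1–2 mCi/mL [18F]tracer was given by tail vein. Mice were killed by cervical dislocation at set times. Organs were weighed and counted against weighed dose standards. %ID/g × body weight/100 gave fractional dose per fractional body weight. Blood and heart n=5.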

| SMILES | Dose/organ [1] | Dose/organ [2] | Dose/organ [3] | Dose/organ [4] | Dose/organ [5] | Dose/organ [6] | Dose/organ [7] | Dose/organ [8] | Dose/organ [9] | Dose/organ [10] | Dose/organ [11] | Dose/organ [12] | Dose/organ [13] | Dose/organ [14] | Dose/organ [15] | Dose/organ [16] | Dose/organ [17] | Dose/organ [18] | Dose/organ [19] | Dose/organ [20] | further results |
| --- | --- | --- | --- | --- | --- | --- | --- | --- | --- | --- | --- | --- | --- | --- | --- | --- | --- | --- | --- | --- | --- |
| CC(C[18F])NC[C@H](O)COc1cccc2[nH]c3ccccc3c12 (stereo not given in full) | 1.09 | 0.81 | 4.8 | 2.19 | 1.42 | 0.96 | 1.9 | 0.45 | 1.06 | 0.64 | 0.88 | 0.25 | 0.72 | 0.86 | 0.38 | 0.09 | 0.92 | 0.52 | 2.01 | 0.64 | Dose/organ [21]: 0.83; Dose/organ [22]: 0.35; Dose/organ [23]: 1.28; Dose/organ [24]: 0.35; Dose/organ [25]: 3.55; Dose/organ [26]: 0.59; Dose/organ [27]: 6.16; Dose/organ [28]: 4.18; Dose/organ [29]: 1.39; Dose/organ [30]: 0.29 |
| CC(C[18F])NC[C@@H](O)COc1cccc2[nH]c3ccccc3c12 (stereo not given in full) | 0.73 | 0.37 | 0.84 | 4.43 | 1.98 | 0.94 | 1.25 | 0.28 | 1.03 | 0.2 | 0.78 | 0.63 | 1.57 | 0.77 | 0.42 | 0.06 | 1.57 | 0.24 | 3.3 | 0.83 | Dose/organ [21]: 1; Dose/organ [22]: 0.48; Dose/organ [23]: 1.67; Dose/organ [24]: 0.33; Dose/organ [25]: 3.08; Dose/organ [26]: 0.5; Dose/organ [27]: 3.29; Dose/organ [28]: 4.6; Dose/organ [29]: 2.63; Dose/organ [30]: 0.57 |
